Source: ChEMBL document CHEMBL4513216, “Probing the Open Global Health Chemical Diversity Library for Multistage-Active Starting Points for Next-Generation Antimalarials” (ACS Infect Dis, 2020)

Assay: Toxicity liver stage against HepG2, at 10uM
Format: cell-based
Design: test concentration 10 uM, cell line HepG2-A16-CD81EGFP
Settings: human, HepG2-A16-CD81EGFP cells; read-out: INHIBITION
Procedure, shortened: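 Uninfected HepG2-A16-CD81EGFP cells, 3 × 10^3 per well, 1536-well, plated on prespotted compound at 10 μM final, parasite-free screening media added to match infected plates; puromycin 10 μM positive, DMSO 0.5% negative; run in parallel with 48 h PbLuc assay at 37 °C, 5% CO2; viability by CellTiter-Glo luminescence, normalized to controls.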

CCCc1ccc2oc(C(=O)N3CCN(CCC(N)=O)CC3)c(C)c2c1
cytotoxicity at 10 µM: 0.424%

Cc1ccc2[nH]c(=O)cc(C(=O)N[C@@H]3C[C@@H](CO)N(C)C3)c2c1
cytotoxicity at 10 µM: 5.43%

Cc1nn(CCO)cc1CN1CCC(C(C)N2CCCC2)CC1 (stereo unspecified)
cytotoxicity at 10 µM: -1.04%

Cc1cc(C)cc(-c2cccc(CC3(C(=O)O)CCOCC3)c2)c1
cytotoxicity at 10 µM: -4.04%

CCN1CCN(C2(C(=O)NC3CCCC3)Cc3ccccc3C2)CC1
cytotoxicity at 10 µM: -13.8%

CC(C)N(C)Cc1cn2c(n1)CN(C(=O)Cc1ccsc1)CC2
cytotoxicity at 10 µM: -11.1%

Cc1cc(CN(C)C(=O)c2ccc(OC(C)C)nc2)no1
cytotoxicity at 10 µM: -15.3%

Cn1ccnc1C(O)(CCNCc1ccc(Cl)o1)C(F)(F)F (stereo unspecified)
cytotoxicity at 10 µM: 4.91%

O=C(N1CCCCC1)N1CCCC(c2ncncc2-c2ccncc2)C1 (stereo unspecified)
cytotoxicity at 10 µM: -32.1%

CC(NC(=O)c1ccc2c(c1)COC2)c1cccc(N2CCOC2=O)c1 (stereo unspecified)
cytotoxicity at 10 µM: 14.9%

O=C1NCCCc2[nH]c(-c3nc(C4CC4)no3)nc21
cytotoxicity at 10 µM: -5.74%

COCCN1CCCn2cnc(CNC(=O)N(C)C)c2C1
cytotoxicity at 10 µM: 4.47%

Cn1ccnc1CN1CCN(Cc2ccncc2)[C@@H]2CS(=O)(=O)C[C@@H]21
cytotoxicity at 10 µM: 1.5%

CN(C)CCOc1ccc(N(C)S(=O)(=O)c2cnn(C)c2)cc1
cytotoxicity at 10 µM: -13.3%

O=C(c1ccnnc1)N1CCN(Cc2ccncc2)c2ncccc2C1
cytotoxicity at 10 µM: -0.201%

COCc1nnn2c1CN(C(=O)c1ccnnc1)CCC2
cytotoxicity at 10 µM: -0.461%

CC(C)Nc1cc(N2CCC(n3cc(C4CCCC4)nn3)CC2)ncn1
cytotoxicity at 10 µM: 7.81%

O=C(CCc1nnc(-c2ccccc2)o1)N1CCCC1c1ccccn1 (stereo unspecified)
cytotoxicity at 10 µM: -5.82%

O=C1CC2(CCN(CC3CC3)C2)CN1c1cccnc1 (stereo unspecified)
cytotoxicity at 10 µM: -1.18%

CN(c1ccccc1)S(=O)(=O)c1cc2c(c(C(=O)O)c1)OCCO2
cytotoxicity at 10 µM: -9.47%

Cc1cc(C)n(Cc2cc(C(=O)N3CCCC3c3nccs3)n[nH]2)n1 (stereo unspecified)
cytotoxicity at 10 µM: -5.08%

Cc1cc(Cn2cc(C#N)c(=O)c3ccccc32)on1
cytotoxicity at 10 µM: 8.83%

CS(=O)(=O)c1ccc(CNC(=O)N2CCC(C(N)=O)CC2)cc1
cytotoxicity at 10 µM: -3.78%

CN(Cc1ccccc1Cl)C(=O)c1cc(CN2CCC(O)CC2)on1
cytotoxicity at 10 µM: 0.0227%

CC(NCc1cc(O)c2cccc(F)c2n1)c1ccccc1O (stereo unspecified)
cytotoxicity at 10 µM: 4.28%

CC(C(=O)NC1(C#N)CCCCC1)N1CCc2c(ncn2C)C1 (stereo unspecified)
cytotoxicity at 10 µM: 7.04%

O[C@H]1[C@H](NCCc2cnccn2)c2ccccc2C12CCNCC2
cytotoxicity at 10 µM: -7.32%

Cc1cnn(CCNCC(=O)NCc2ccccc2)c1
cytotoxicity at 10 µM: -4.25%

Cc1nccn1CCC1CCN(c2ncccn2)CC1
cytotoxicity at 10 µM: -3%

CC(C(=O)N1CCN(Cc2ccncc2)CC1)n1cncn1 (stereo unspecified)
cytotoxicity at 10 µM: -4.73%

NC(=O)c1cccc(OCC(=O)NS(=O)(=O)c2ccc3c(c2)CCC3)c1
cytotoxicity at 10 µM: -6.22%

Cn1cc(CCNCc2cc(Cl)c3c(c2)OCCO3)cn1
cytotoxicity at 10 µM: -9.69%

Cc1nc(-c2ccncc2)ncc1C(C)NC(=O)Cn1ccccc1=O (stereo unspecified)
cytotoxicity at 10 µM: 4.01%

COc1ccccc1N1CCN(C(=O)c2ccoc2)CC1
cytotoxicity at 10 µM: 11.5%

O=C(N[C@@H]1CN[C@H]2CCCO[C@H]21)c1cnccn1
cytotoxicity at 10 µM: 6.38%

Cc1ccsc1C(=O)N(C)Cc1ccncc1
cytotoxicity at 10 µM: -4.54%

O=C(CN1C(=O)CCNC1=O)N1CCC(c2ccc(F)cc2)C1 (stereo unspecified)
cytotoxicity at 10 µM: 4.3%

CNC(=O)CCc1cc(C)nc(C2CCN(CC(=O)N(C)C)CC2)c1
cytotoxicity at 10 µM: 2.9%

CC(C)C(Sc1nnnn1C1CC1)C(=O)NCc1cccnc1 (stereo unspecified)
cytotoxicity at 10 µM: -0.267%

CCn1c(Cn2ccnc2)nnc1C1CCN(Cc2ccc(C)o2)CC1
cytotoxicity at 10 µM: -2.28%

Cc1nn2c(-c3cnn(C)c3)nnc2s1
cytotoxicity at 10 µM: -15.4%

Cc1cccc(CN2CCc3[nH]nc(C(=O)N(C)C)c3C2)n1
cytotoxicity at 10 µM: -0.596%

CCCc1cc(CNC(=O)Cc2cc(C)no2)on1
cytotoxicity at 10 µM: -1.04%

Nc1cc(C(=O)NCC2CCN(Cc3cccc(O)c3)C2)ccn1 (stereo unspecified)
cytotoxicity at 10 µM: -8.69%

CC(C)C(=O)N1CCCC(Cc2ccccn2)C1 (stereo unspecified)
cytotoxicity at 10 µM: -5.3%

CNc1cncc(C2CCCN2S(=O)(=O)c2ccc(F)cc2)n1 (stereo unspecified)
cytotoxicity at 10 µM: -3.21%

CN(C)CC1(O)CCCN(c2noc(-c3ccccc3)n2)CC1 (stereo unspecified)
cytotoxicity at 10 µM: 0.0264%

O=C(NCc1nn(-c2ccccc2)c2c1CCC2)N1CCCC(O)C1 (stereo unspecified)
cytotoxicity at 10 µM: -10.2%

CC(C)N1CCCCC1CCn1cnc2cc(C(F)(F)F)ccc2c1=O (stereo unspecified)
cytotoxicity at 10 µM: -5.98%

CCOCCNC(=O)c1cccnc1N1CCCC1c1ccccn1 (stereo unspecified)
cytotoxicity at 10 µM: 4.65%

CN(C)[C@@H]1CCN(c2ncccn2)[C@H]1Cc1ccncc1
cytotoxicity at 10 µM: -17.9%

N#Cc1cccc(S(=O)(=O)NC(=O)COCC(F)(F)F)c1
cytotoxicity at 10 µM: -0.828%

CN(Cc1ccco1)C(=O)c1ccc(=O)n(C)c1
cytotoxicity at 10 µM: -47.5%

CSc1nccc(N2CCC(NCc3nc(C)cc(C)n3)CC2)n1
cytotoxicity at 10 µM: 3.41%

Cc1nn(C)c(N(C)C)c1CNCc1cccc(Cn2cncn2)c1
cytotoxicity at 10 µM: -7.85%

c1cnn(CC2CN(c3ncnc4[nH]ccc34)CCO2)c1 (stereo unspecified)
cytotoxicity at 10 µM: -8.81%

Cc1noc(C)c1CNC(=O)N1CCC(C(O)c2ccccc2)CC1 (stereo unspecified)
cytotoxicity at 10 µM: -9.41%

CCn1nc(C)c2nnn(CC(=O)Nc3ccccc3F)c(=O)c21
cytotoxicity at 10 µM: 5.37%

CC(C)c1nnc2n1CCN(C(=O)c1ccc3c(c1)NC(=O)CO3)C2
cytotoxicity at 10 µM: 7.07%

O=C1NCCCCC1NS(=O)(=O)N1CCCCC1 (stereo unspecified)
cytotoxicity at 10 µM: 1.48%

Cc1c(CNS(=O)(=O)c2cccc(COC(C)C)c2)cnn1C
cytotoxicity at 10 µM: 6.14%

O=C(COCC1CC1)Nc1cc(S(=O)(=O)NC2CC2)ccc1F
cytotoxicity at 10 µM: -7.63%

CCn1cc2c(n1)C(COCC1CC1)CN(C(=O)c1cc(C)on1)C2 (stereo unspecified)
cytotoxicity at 10 µM: 17.8%

OC1(CNCCc2csc(-c3ccncc3)n2)CCCNC1 (stereo unspecified)
cytotoxicity at 10 µM: -13.2%

OCc1cc2ccccc2nc1NCC1CCN(CC(F)(F)F)C1 (stereo unspecified)
cytotoxicity at 10 µM: -55.7%

Cn1cc(CN2C[C@H]3CCC[C@@H](CNc4ncccn4)[C@H]3C2)cn1
cytotoxicity at 10 µM: -2.57%

Cc1c[nH]c(C2COCCN2C(=O)CCc2c(C)n[nH]c2C)n1 (stereo unspecified)
cytotoxicity at 10 µM: -0.615%

CCc1ccc2c(c1)C(CCNC(=O)Cc1ccc(F)cc1)C(=O)N2 (stereo unspecified)
cytotoxicity at 10 µM: -44.3%

Cc1cnc(C)c(N2CCN(Cc3ccc(C)c(C)c3)CC2)n1
cytotoxicity at 10 µM: 6.68%

Cn1ccnc1-c1ccccc1C(=O)N1CCc2c(nc(N)[nH]c2=O)C1
cytotoxicity at 10 µM: -5.3%

O=C(NCCCn1cncn1)N1CCC(N2CCCCC2)CC1
cytotoxicity at 10 µM: -7.01%

Cc1ccccc1-c1cncc(C2CCN(S(=O)(=O)N(C)C)CC2)n1
cytotoxicity at 10 µM: 0.0706%

Cn1cc(C[C@H]2[C@@H](OCC3CC3)CCN2C(=O)c2ccc[nH]2)cn1
cytotoxicity at 10 µM: -72.7%

O=C(O)[C@]12CCCN(Cc3ccccc3)C[C@H]1CN(c1ncccn1)C2
cytotoxicity at 10 µM: -8.33%

O=C1CC(N(C(=O)Cc2csc(-c3ccccc3)n2)C2CC2)C(=O)N1 (stereo unspecified)
cytotoxicity at 10 µM: 3.51%

CC(C(=O)N1CCc2ccccc2C1)n1cc(Br)cn1 (stereo unspecified)
cytotoxicity at 10 µM: -8.77%

Cc1cc(C)n(C2CN(CC(O)c3cc(F)ccc3F)C2)n1 (stereo unspecified)
cytotoxicity at 10 µM: -15.1%

O=C(c1ccoc1)N1CC[C@@H]2O[C@@H](COCC3CCOCC3)CC[C@@H]21
cytotoxicity at 10 µM: -76.2%

O=c1[nH]c(COc2ccccc2Cl)nc2c1CCNC2
cytotoxicity at 10 µM: 1.97%

O=C(NC1CCC1)[C@@H]1CCO[C@@H]2CCN(CCc3ccccc3)C[C@H]21
cytotoxicity at 10 µM: -7.24%

CCN(CCn1c(=O)oc2ccccc21)CC1CCOCC1
cytotoxicity at 10 µM: -8.73%
